Results on seven molecules are retold here after ChEMBL document CHEMBL4819071, “Design, synthesis and in-vitro evaluation of fluorinated triazoles as multi-target directed ligands for Alzheimer disease” (Bioorg Med Chem Lett, 2021).

Calls of active or inactive are those of the source. No cut-off for these calls is given here. A value given as a limit tells only on which side of the number the result lay.

The subject of data set [1] is PC-12. Kind of data set: (§1) Cytotoxicity against rat PC-12 cells assessed as cell viability at 40 uM measured after 24 hrs by Alamar blue assay relative to control. The class given is cell-based. The conditions noted are these: pc-12, 24 h, 40 µM. The essentials: (§2)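 PC-12 neuronal cells incubated 24 h with compound at 40 µM. Viability read with Alamar Blue and expressed as percent of untreated cells.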
(The colour change of resazurin is a common sign of viable cells or microbes.)

Data set [2] has as its target T1, Amyloid-beta precursor protein (Homo sapiens, UniProt P05067). As to the kind of experiment: Inhibition of amyloid beta (1 to 42 ) (unknown origin) self aggregation at 40 uM after 24 hrs by thioflavin-T fluorescence method. The method, boiled down:
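Aβ42 (10 µM) incubated with compound (40 µM) for 24 h at 37 °C. Fibril formation quantified by Thioflavin T and given as percent of Aβ42 left to fibrillate alone. n = 3, Dunnett test.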

Data set [3] is described as follows: as §1. The conditions noted are these: PC-12 cells, read-out: Activity. The class given is cell-based. The essentials:
as §2

The target in data set [4] is T1, Amyloid-beta precursor protein. As to the kind of experiment: Inhibition of amyloid beta (1 to 42 ) (unknown origin) self aggregation at 40 uM measured after 24 hrs in presence of copper ion by thioflavin-T fluorescence method. The essentials:
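Aβ42 (10 µM) incubated with Cu2+ (10 µM) and compound for 24 h at 37 °C with shaking at 180 rpm. Percent fibril formation determined by Thioflavin T. Compared against Aβ42 alone and Aβ42 + Cu2+ by Dunnett test. n = 3.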

Data set [5] in a line: Metal chelating activity assessed as Cu2+-compound complex formation by measuring hyperchromic shift at 50 uM incubated for 30 mins by UV-visible spectrophotometry.
Data set [6] in a line: Metal chelating activity assessed as Zn2+-compound complex formation at incremental dose of compound incubated for 30 mins by UV-visible spectrophotometry.
A short description of data set [7]: Metal chelating activity assessed as Cu2+-compound complex formation at compound:Cu2+ concentration ratio of 1:1 to 1:6 incubated for 30 mins by UV-visible spectrophotometry. The essentials: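 Compound titrated with Cu2+ at compound:Cu ratios 1:1 to 1:6 in HEPES buffer at room temperature. UV–vis spectra recorded over about 240–320 nm. Absorbance plotted against ratio and fitted linearly.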

A short description of data set [8]: Metal chelating activity assessed as Zn2+-compound complex formation by measuring hyperchromic shift at 50 uM incubated for 30 mins by UV-visible spectrophotometry.
Data set [9] is described as follows: Metal chelating activity assessed as Fe3+-compound complex formation by measuring hyperchromic shift at 50 uM incubated for 30 mins by UV-visible spectrophotometry.
For data set [10], the system named is PC-12. Kind of data set: Anti-inflammatory activity in rat PC-12 cells assessed as decrease in LPS-stimulated ROS accumulation at 40 uM measured after 24 hrs by DCFH-DA staining based FACS […] assay. The class given is functional, cell-based. The essentials:
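PC-12 cells inflamed with LPS (10 µg/mL), then treated with compound at 40 µM for 24 h. ROS measured by DCFDA flow cytometry. Cells gated on FSC/SSC, singlets selected (FSC area vs height), and dead cells excluded by propidium iodide. The percentage of DCFDA ROS-high live cells was taken from the FL1 vs FSC dot plot quadrant. n = 3.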

In data set [11] the target is T1, Amyloid-beta precursor protein. Kind of data set: Inhibition of amyloid beta (1 to 42 ) (unknown origin) self aggregation measured after 24 hrs by thioflavin-T fluorescence method.
A short description of data set [12]: Metal chelating activity assessed as Fe3+-compound complex formation at compound:Fe3+ concentration ratio of 1:1 to 1:5 incubated for 30 mins by UV-visible spectrophotometry. The method, boiled down:
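Compound combined with Fe3+ at compound:Fe ratios 1:1, 1:3 and 1:5 in HEPES buffer at room temperature. UV–vis spectra recorded over about 250–350 nm.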

T1 sequence (P05067 whole entry): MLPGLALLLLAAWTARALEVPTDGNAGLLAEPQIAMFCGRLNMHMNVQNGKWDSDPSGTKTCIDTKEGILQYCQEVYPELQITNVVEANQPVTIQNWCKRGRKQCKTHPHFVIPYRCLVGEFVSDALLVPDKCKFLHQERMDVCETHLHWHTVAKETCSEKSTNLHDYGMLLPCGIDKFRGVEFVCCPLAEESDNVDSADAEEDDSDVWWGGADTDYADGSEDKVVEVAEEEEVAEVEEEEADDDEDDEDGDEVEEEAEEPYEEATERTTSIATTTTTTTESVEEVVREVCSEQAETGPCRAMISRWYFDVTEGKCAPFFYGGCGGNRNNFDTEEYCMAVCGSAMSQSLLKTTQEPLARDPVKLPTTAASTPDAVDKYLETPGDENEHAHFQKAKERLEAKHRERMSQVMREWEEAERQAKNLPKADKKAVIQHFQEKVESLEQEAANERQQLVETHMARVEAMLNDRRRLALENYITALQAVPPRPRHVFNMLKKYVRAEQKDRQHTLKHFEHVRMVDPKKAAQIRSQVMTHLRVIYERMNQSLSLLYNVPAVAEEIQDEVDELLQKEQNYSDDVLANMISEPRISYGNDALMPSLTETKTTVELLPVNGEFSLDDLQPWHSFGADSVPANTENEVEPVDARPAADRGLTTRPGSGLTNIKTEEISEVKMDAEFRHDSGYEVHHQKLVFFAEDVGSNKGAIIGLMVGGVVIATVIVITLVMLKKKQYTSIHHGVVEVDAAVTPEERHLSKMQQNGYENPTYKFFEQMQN

For the molecule `OC(c1ccc(NCc2cn(-c3ccccc3)nn2)cc1)(C(F)(F)F)C(F)(F)F`, the Activity entry in [1] is “Toxic”.

In the case of `Cc1ccc(-n2cc(CNc3ccc(C(O)(C(F)(F)F)C(F)(F)F)cc3)nn2)cc1C`, the inhibition entry in data set [2] is “inactive”. In addition, in data set [3], the viability at 24 h, 40 µM was above 60%.

With `Cc1ccc(NC(=O)c2cn(-c3ccc(C(O)(C(F)(F)F)C(F)(F)F)cc3)nn2)cc1C`, in data set [2], the inhibition entry was “Active”. In addition, in data set [3], the viability at 24 h, 40 µM was above 60%.

In the case of `O=C(Nc1ccccc1)c1cn(-c2ccc(C(O)(C(F)(F)F)C(F)(F)F)cc2)nn1`, the inhibition entry in [2] is “inactive”. The viability at 24 h, 40 µM in data set [3] is above 60%.

`COc1ccc(-n2cc(CNc3ccc(C(O)(C(F)(F)F)C(F)(F)F)cc3)nn2)cc1OC`: the inhibition entry in data set [2] was “Active”. Also, the inhibition in [4] was below 50%. In addition, the viability at 24 h, 40 µM in [3] is above 60%.

Consider `Cc1ccc(-n2cc(C(=O)Nc3ccc(C(O)(C(F)(F)F)C(F)(F)F)cc3)nn2)cc1C`, for which the result in data set [5], in data set [6], in [7], in data set [8], in data set [9] and in [10] was Active. Besides, in data set [12], the result was Active. Further, the inhibition entry in data set [2] was “Active”. The inhibition in data set [4] was below 50%. The viability at 24 h, 40 µM in data set [3] was above 60%. The same molecule registered an IC50 in data set [11] of 4.6 µM.

Regarding `O=C(Nc1ccc(C(O)(C(F)(F)F)C(F)(F)F)cc1)c1cn(-c2ccccc2)nn1`, the Activity entry in data set [1] is on record as “Toxic”.

The inhibition is the relative decrease from the control value, in per cent. What is called IC50 is the concentration needed to halve the response being measured.
